In series [1] the test system is K562. The experiment in a line: Potentiation of doxorubicin-induced cytotoxicity in human K562 cells assessed as induction of cell death in presence of doxorubicin incubated for 72 hrs by MTT assay. As to conditions: K562, 72 h. Type of series: functional, cell-based. The method in brief: (§1)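 K562 leukaemia cells seeded at equal numbers per well and exposed for 72 h to doxorubicin (1 or 2 μM), the test agent at varying concentrations, or both. Surviving cells counted relative to untreated control. Significance was taken as P < 0.05.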

Series [2] has as its system K562. Nature of the series: Toxicity in human K562 cells assessed as reduction in cell viability up to 10 uM incubated for 72 hrs by MTT assay. Type of series: cell-based. As to conditions: k562, 72 h. The method in brief: as §1
In general terms: Formazan colour is commonly taken as a measure of viable cells.

Series [3] relates to K562. Nature of the series: Potentiation of doxorubicin-induced apoptotic cell death in human K562 cells at 4 uM in presence of 1 uM doxorubicin incubated for 72 hrs by Annexin V/propidium iodide staining based assay. In kind it is functional. The method in brief: (§2)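 K562 cells treated for 72 h with doxorubicin, the test agent, or the two combined. They were then stained with labelled annexin V and propidium iodide to show surface phosphatidylserine, and imaged by fluorescence microscopy.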

The subject of a further series is HL-60. Nature of the series: Cytotoxicity in human HL60 cells assessed as reduction in cell viability incubated for 48 hrs by MTT assay. In kind it is functional, cell-based. The method in brief: (§3)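 Human tumour lines grown in DMEM with 10% fetal calf serum, 37 °C, 5% CO2, passaged at 60–70% confluency. About 5000 cells/well seeded in triplicate and grown 24 h. Medium then replaced with medium containing compound at various concentrations. After 48 h, MTT (5 mg/mL) added for 4 h. DMSO-soluble formazan read at 590 nm. Doxorubicin served as positive control.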

Series [4] relates to K562. The experiment in a line: Potentiation of doxorubicin-induced cytotoxicity in human K562 cells assessed as induction of cell death at 3 to 10 uM in presence of 1 uM doxorubicin incubated for 72 hrs by MTT assay. In kind it is functional, cell-based. The method in brief: as §1
In series [5] the test system is K562. Nature of the series: Toxicity in human K562 cells assessed as induction of apoptotic cell death at 4 uM incubated for 72 hrs by Annexin V/propidium iodide staining based assay. To be noted: k562, 72 h. The method in brief:
as §2

Another series relates to A549. Nature of the series: Cytotoxicity in human A549 cells assessed as reduction in cell viability incubated for 48 hrs by MTT assay. In kind it is functional, cell-based. The method in brief: as §3
In series [6] the test system is K562. Nature of the series: Cytotoxicity in human K562 cells assessed as reduction in cell viability incubated for 48 hrs by MTT assay. In kind it is functional, cell-based. As to conditions: K562, 48 h. The method in brief: as §3
In series [7] the test system is K562. The experiment in a line: Potentiation of doxorubicin-induced cytotoxicity in human K562 cells assessed as induction of cell death in presence of 1 uM doxorubicin incubated for 72 hrs by MTT assay. Type of series: functional. To be noted: K562, 72 h, read-out: MEC. The method in brief:
as §1

In the next series the test system is MCF7. Nature of the series: Cytotoxicity in human MCF7 cells assessed as reduction in cell viability incubated for 48 hrs by MTT assay. In kind it is functional, cell-based. The method in brief:
as §3

For series [8], the system named is K562. Nature of the series: Potentiation of doxorubicin-induced cytotoxicity in human K562 cells assessed as induction of cell death at 1 to 10 uM in presence of 2 uM doxorubicin incubated for 72 hrs by MTT assay. Type of series: functional, cell-based. The method in brief:
as §1

Series [9] is described as follows: Toxicity in human K562 cells assessed as reduction in cell viability incubated for 72 hrs by MTT assay. In kind it is cell-based. To be noted: read-out: LD50. The method in brief: (§4)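 K562 cells were grown in DMEM with 10% fetal calf serum at 37 °C in 5% CO2. About 5000 cells per well were seeded and grown 24 h. Medium was then replaced with medium holding various compound concentrations for 72 h. Viability was measured by MTT (4 h), reading formazan in DMSO at 590 nm. Survival was compared with untreated control, in triplicate.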

In another series the test system is MDA-MB-231. The experiment in a line: Cytotoxicity in human MDA-MB-231 cells assessed as reduction in cell viability incubated for 48 hrs by MTT assay. Type of series: functional, cell-based. The method in brief: as §3
Series [10] relates to K562. The experiment in a line: Potentiation of doxorubicin-induced cytotoxicity in human K562 cells assessed as induction of cell death at 4 uM in presence of 1 uM doxorubicin incubated for 72 hrs by MTT assay. Type of series: functional. The method in brief:
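K562 cells were grown in DMEM with 10% FCS at 37 °C in 5% CO2 and seeded at about 5000 cells per well for 24 h. They were cotreated for 72 h with 1 or 2 μM doxorubicin plus varying test compound up to 10 μM. Survival was read by MTT at 590 nm against untreated control, in triplicate. Significance was set at P < 0.05.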

For series [11], the system named is K562. The experiment in a line: Induction of apoptotic cell death in human K562 cells at 1 uM incubated for 72 hrs by Annexin V/propidium iodide staining based assay. Type of series: functional. The method in brief: as §2
Series [12] relates to K562. Nature of the series: Cytotoxicity in human K562 cells assessed as induction of cell death at 1 uM incubated for 72 hrs by MTT assay. Type of series: functional. The method in brief:
as §4

For series [13], the system named is K562. The experiment in a line: Cytotoxicity in human K562 cells assessed as reduction in cell viability incubated for 72 hrs by MTT assay. In kind it is functional. To be noted: K562, 72 h, read-out: LD50 (the source's name). The method in brief:
as §4

SMILES strings stand for the structures. Activity calls are given as the source filed them. The rule behind the calls is not given here.

For `CCCCCCCCCCCC(=O)O[C@H]1[C@H](O[C@@H]2[C@@H](O[C@@H]3O[C@@H](C)[C@H](OC(=O)[C@@H](C)CC)[C@@H](O)[C@H]3O)[C@H]3OC(=O)CCCCCCCCC[C@@H](CCCCC)O[C@@H]4O[C@H](C)[C@H](O)[C@H](O)[C@H]4O[C@@H]3O[C@H]2C)O[C@@H](C)[C@H](O[C@@H]2O[C@@H](C)[C@H](O)[C@@H](O)[C@H]2O)[C@H]1O`, the IC50 – broadly, the concentration that inhibits the measured activity by half – in the series on K562 [1] came to 8.5 µM; with K562 [6], 18.3 µM. Moreover, the results for the Activity entry in the series on K562 [2], in the series with K562 [5] and in the series with K562 [10] were “Non-Toxic”, “Non-Toxic” and 47%, respectively. Also, the outcome with K562 [3], in the series with K562 [4] and with K562 [8] was Active. The outcome in the series with HL-60, in the series with A549, with MCF7 and with MDA-MB-231 was inactive. Also, the minimal effective concentration in the series with K562 [7] came out at 4 µM. In addition, the CC50 at 72 h in series [9] was found to be 20 µM.

On to `CCCCCCCCCCCC(=O)O[C@H]1[C@H](O[C@@H]2[C@@H](O[C@@H]3O[C@@H](C)[C@H](OC(=O)[C@@H](C)CC)[C@H]4OC(C)(C)O[C@@H]34)[C@H]3OC(=O)CCCCCCCCC[C@@H](CCCCC)O[C@@H]4O[C@H](C)[C@@H]5OC(C)(C)O[C@@H]5[C@H]4O[C@@H]3O[C@H]2C)O[C@@H](C)[C@H](O[C@@H]2O[C@@H](C)[C@H](O)[C@H]3OC(C)(C)O[C@@H]23)[C@H]1O`, for which the result with HL-60, in the series on A549, in the series on MCF7 and with MDA-MB-231 was inactive.

Consider `CCCCCCCCCCCC(=O)O[C@H]1[C@H](O[C@@H]2[C@@H](O[C@@H]3O[C@@H](C)[C@H](OC(=O)[C@@H](C)CC)[C@@H](O)[C@H]3OC(=O)/C=C/c3ccccc3)[C@H]3OC(=O)CCCCCCCCC[C@@H](CCCCC)O[C@@H]4O[C@H](C)[C@@H]5OC(C)(C)O[C@@H]5[C@H]4O[C@@H]3O[C@H]2C)O[C@@H](C)[C@H](O[C@@H]2O[C@@H](C)[C@H](O)[C@H]3OC(C)(C)O[C@@H]23)[C@H]1O`, for which the outcome in the series with HL-60, in the series with A549, with MCF7 and in the series with MDA-MB-231 was inactive.

`COc1cccc2c1C(=O)c1c(O)c3c(c(O)c1C2=O)C[C@@](O)(C(=O)CO)C[C@@H]3O[C@H]1C[C@H](N)[C@H](O)[C@H](C)O1` [DOXORUBICIN]: in the series with K562 [11], the outcome was inactive. Also, in the series with K562 [12], the Activity was found to be 11%. Further, the CC50 in the series on K562 [13] amounted to 2 µM.

For the origin of these results see ChEMBL document CHEMBL4316648, “Ipomeolides A and B, Resin Glycosides from Ipomoea pes-caprae and Combination Therapy of Ipomeolide A with Doxorubicin” (J Nat Prod, 2019).
